Measured values as given in ChEMBL document CHEMBL4024778, “From Experiments to a Fast Easy-to-Use Computational Methodology to Predict Human Aldehyde Oxidase Selectivity and Metabolic Reactions” (J Med Chem, 2018).

How the values were obtained:
Liver [1] = assay: Drug level in human liver cytosol treated with N1-(pyrimidin-2-yl)-N2-(quinoxalin-2-yl)ethane-1,2-diamine at 10 uM after 60 mins by LC-MS/MS analysis; type: ADME, tissue-based; conditions: 1 h
Procedure, shortened: (§1)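 Pooled human liver cytosol incubated with 10 μM substrate at pH 7.4 and 37 °C with 1 mM MgCl2·6H2O. Reactions stopped at 0 and 60 min with ice-cold acetonitrile containing 0.6 μM labetalol as internal standard, alongside a compound-free blank. Protein removed by centrifugation. Supernatant analysed by LC-MS/MS on a QTOF with electrospray ionization, using one of three reversed-phase gradient methods.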

Liver [2] = assay: Drug level in human liver microsomes treated with N-((1H-Indol-2-yl)methyl)-2-(pyrrolidin-1-yl)aniline after 60 mins; type: ADME, microsome
Liver [3] = assay: Drug level in human liver cytosol treated with N-(2-(Pyrrolidin-1-yl)phenyl)-1H-indole-2-carboxamide at 10 uM after 60 mins by LC-MS/MS analysis; type: ADME, tissue-based; procedure, shortened: as §1
Liver [4] = assay: Drug level in human liver microsomes treated with N1-(Naphthalen-2-yl)-N2-(pyrimidin-2-yl)ethane-1,2-diamine after 60 mins by LC-MS/MS analysis; type: ADME, microsome; conditions: 1 h
Cytochrome P450 3A4 [5] = biological target: T1, Cytochrome P450 3A4 (Homo sapiens, UniProt P08684); assay: Drug level treated with N1-(Naphthalen-2-yl)-N2-(pyrimidin-2-yl)ethane-1,2-diamine assessed as CYP3A4 (unknown origin)-mediated metabolite formation after 60 mins; type: ADME; conditions: 1 h
Liver [6] = assay: Drug metabolism in human liver microsomes assessed as formation of 2-(pyrimidin-2-ylamino)ethanol after 60 mins; type: ADME, microsome; conditions: 1 h
Cytochrome P450 3A4 [7] = biological target: T1, Cytochrome P450 3A4; assay: Drug metabolism assessed as CYP3A4 (unknown origin)-mediated formation of 2-(pyrimidin-2-ylamino)ethanol after 60 mins; type: ADME; conditions: 1 h
Liver [8] = assay: Drug metabolism in human liver microsomes assessed as formation of 2-(pyrrolidin-1-yl)aniline after 60 mins; type: ADME, microsome; conditions: 1 h
Liver [9] = assay: Drug metabolism in human liver cytosol assessed as formation of 3-(2-(pyrimidin-2-ylamino)ethylamino)quinoxalin-2(1H)-one at 10 uM after 60 mins by LC-MS/MS analysis; type: ADME, tissue-based; procedure, shortened: as §1
Liver [10] = assay: Drug metabolism in human liver microsomes after 60 mins; type: ADME, microsome; conditions: 1 h
Liver [11] = assay: Drug metabolism in human liver cytosol assessed as formation of 2-(pyrrolidin-1-yl)aniline at 10 uM after 60 mins by LC-MS/MS analysis; type: ADME, tissue-based; conditions: 1 h; procedure, shortened: as §1

T1 sequence (P08684 whole entry): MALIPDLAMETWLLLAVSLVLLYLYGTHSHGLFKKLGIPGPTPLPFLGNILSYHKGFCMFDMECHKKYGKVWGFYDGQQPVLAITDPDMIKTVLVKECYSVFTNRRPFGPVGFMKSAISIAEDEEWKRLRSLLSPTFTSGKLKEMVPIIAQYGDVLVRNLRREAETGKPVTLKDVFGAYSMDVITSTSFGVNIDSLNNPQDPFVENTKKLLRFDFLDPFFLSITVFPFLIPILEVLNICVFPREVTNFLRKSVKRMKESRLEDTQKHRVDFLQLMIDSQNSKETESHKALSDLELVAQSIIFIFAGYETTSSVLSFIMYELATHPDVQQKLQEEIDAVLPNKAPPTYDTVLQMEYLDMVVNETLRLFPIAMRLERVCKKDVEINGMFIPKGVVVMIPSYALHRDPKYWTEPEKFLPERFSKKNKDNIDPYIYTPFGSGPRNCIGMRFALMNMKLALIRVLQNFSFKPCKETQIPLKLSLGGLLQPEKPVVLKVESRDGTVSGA

`O=c1[nH]c2ccccc2nc1NCCNc1ncccn1` was tested, and the Drug metabolism (Liver [1]) was “Metabolite_Detected”.

In the case of `Nc1ccccc1N1CCCC1`, the Drug metabolism (Liver [2]) is reported as “Metabolite_Detected” and the Drug metabolism (Liver [3]) is reported as “Metabolite_Detected”.

In the case of `OCCNc1ncccn1`, the Drug metabolism (Liver [4]) is reported as “Metabolite_Detected” and the Drug metabolism (Cytochrome P450 3A4 [5]) is reported as “Metabolite_Detected”.

`c1cnc(NCCNc2ccc3ccccc3c2)nc1` was tested, and the Drug metabolism (Liver [6]) was “Metabolite_Detected” and the Drug metabolism (Cytochrome P450 3A4 [7]) was “Metabolite_Detected”.

For `c1ccc(N2CCCC2)c(NCc2cc3ccccc3[nH]2)c1`, the Drug metabolism (Liver [8]) was “Metabolite_Detected”.

With `c1cnc(NCCNc2cnc3ccccc3n2)nc1` the Drug metabolism (Liver [9]) was “Metabolite_Detected” and the Drug metabolism (Liver [10]) was “Metabolite_Notdetected”.

`O=C(Nc1ccccc1N1CCCC1)c1cc2ccccc2[nH]1` was tested, and the Drug metabolism (Liver [11]) was “Metabolite_Detected” and the Drug metabolism (Liver [10]) was “Metabolite_Notdetected”.
